ChEMBL document CHEMBL4689842, “EUbOPEN Chemogenomics Library wave 1” (2021)

System: Fibroblast
Assay: Multiplex assay against human fibroblast
Format: toxicity, cell-based
Summary of the method: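 On a CQ1 microscope at 37°C and 5% CO2, live cells were imaged after compound addition. They had been stained at seeding with Hoechst33342, BioTracker Green Microtubule Cytoskeleton Dye, MitoTracker Red and Annexin V Alexa Fluor 680. CellPathfinder machine-learning gating assigned cells to Hoechst high-intensity objects or normal cells, normal cells to healthy, pyknosed or fragmented nuclei, and pyknosed cells to mitotic or apoptotic. Tubulin, mitochondrial-mass and membrane-permeability phenotypes are per cents of healthy-nucleus cells.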

[1] = 12 h, 1 µM, compound concentration 1 uM, replicate 1
[2] = 12 h, 1 µM, compound concentration 1 uM, replicate 2
[3] = 12 h, 10 µM, compound concentration 10 uM, replicate 1
[4] = 12 h, 10 µM, compound concentration 10 uM, replicate 2
[5] = 24 h, 1 µM, compound concentration 1 uM, replicate 1
[6] = 24 h, 1 µM, compound concentration 1 uM, replicate 2
[7] = 24 h, 10 µM, compound concentration 10 uM, replicate 1
[8] = 24 h, 10 µM, compound concentration 10 uM, replicate 2
[9] = 48 h, 1 µM, compound concentration 1 uM, replicate 1
[10] = 48 h, 1 µM, compound concentration 1 uM, replicate 2
[11] = 48 h, 10 µM, compound concentration 10 uM, replicate 1
[12] = 48 h, 10 µM, compound concentration 10 uM, replicate 2

S=C(NCCCc1c[nH]cn1)NCCCN(Cc1ccc(Cl)c(Cl)c1)c1ccc(Br)cn1
Population Apoptotic (%) [1]: 52% | Population Fragmented Nuclei (%) [1]: 28% | Population Healthy Nuclei (%) [1]: 42% | Population Hoechst High Intensity Objects (%) [1]: 13% | Population Membrane Permeable-Phenotype (%) [1]: 28% | Population Mitochondria Different-Phenotype (%) [1]: 11% | Population Mitotic Cells (%) [1]: 47% | Population Normal (%) [1]: 86% | Population Pyknosed Nuclei (%) [1]: 28% | Population Tubulin-Different-Phenotype (%) [1]: 55% | Total Cell Count [1]: 140 | Population Apoptotic (%) [2]: 0% | Population Fragmented Nuclei (%) [2]: 17% | Population Healthy Nuclei (%) [2]: 82% | Population Hoechst High Intensity Objects (%) [2]: 15% | Population Membrane Permeable-Phenotype (%) [2]: 8% | Population Mitochondria Different-Phenotype (%) [2]: 8% | Population Mitotic Cells (%) [2]: 0% | Population Normal (%) [2]: 84% | Population Pyknosed Nuclei (%) [2]: 0% | Population Tubulin-Different-Phenotype (%) [2]: 4% | Total Cell Count [2]: 79 | Population Apoptotic (%) [3]: 46% | Population Fragmented Nuclei (%) [3]: 18% | Population Healthy Nuclei (%) [3]: 8% | Population Hoechst High Intensity Objects (%) [3]: 20% | Population Membrane Permeable-Phenotype (%) [3]: 66% | Population Mitochondria Different-Phenotype (%) [3]: 11% | Population Mitotic Cells (%) [3]: 53% | Population Normal (%) [3]: 79% | Population Pyknosed Nuclei (%) [3]: 72% | Population Tubulin-Different-Phenotype (%) [3]: 88% | Total Cell Count [3]: 133 | Population Apoptotic (%) [4]: 93% | Population Fragmented Nuclei (%) [4]: 25% | Population Healthy Nuclei (%) [4]: 2% | Population Hoechst High Intensity Objects (%) [4]: 11% | Population Membrane Permeable-Phenotype (%) [4]: 100% | Population Mitochondria Different-Phenotype (%) [4]: 100% | Population Mitotic Cells (%) [4]: 6% | Population Normal (%) [4]: 88% | Population Tubulin-Different-Phenotype (%) [4]: 100% | Total Cell Count [4]: 33 | Population Apoptotic (%) [5]: 66% | Population Fragmented Nuclei (%) [5]: 32% | Population Healthy Nuclei (%) [5]: 48% | Population Hoechst High Intensity Objects (%) [5]: 17% | Population Membrane Permeable-Phenotype (%) [5]: 19% | Population Mitochondria Different-Phenotype (%) [5]: 11% | Population Mitotic Cells (%) [5]: 33% | Population Normal (%) [5]: 82% | Population Pyknosed Nuclei (%) [5]: 18% | Population Tubulin-Different-Phenotype (%) [5]: 64% | Total Cell Count [5]: 154 | Population Apoptotic (%) [6]: 0% | Population Fragmented Nuclei (%) [6]: 19% | Population Healthy Nuclei (%) [6]: 80% | Population Hoechst High Intensity Objects (%) [6]: 8% | Population Membrane Permeable-Phenotype (%) [6]: 16% | Population Mitochondria Different-Phenotype (%) [6]: 8% | Population Mitotic Cells (%) [6]: 0% | Population Normal (%) [6]: 91% | Population Pyknosed Nuclei (%) [6]: 0% | Population Tubulin-Different-Phenotype (%) [6]: 20% | Total Cell Count [6]: 79 | Population Apoptotic (%) [7]: 53% | Population Fragmented Nuclei (%) [7]: 24% | Population Healthy Nuclei (%) [7]: 15% | Population Hoechst High Intensity Objects (%) [7]: 21% | Population Membrane Permeable-Phenotype (%) [7]: 56% | Population Mitochondria Different-Phenotype (%) [7]: 18% | Population Mitotic Cells (%) [7]: 46% | Population Normal (%) [7]: 78% | Population Pyknosed Nuclei (%) [7]: 60% | Population Tubulin-Different-Phenotype (%) [7]: 93% | Total Cell Count [7]: 133 | Population Apoptotic (%) [8]: 100% | Population Fragmented Nuclei (%) [8]: 12% | Population Healthy Nuclei (%) [8]: 24% | Population Hoechst High Intensity Objects (%) [8]: 25% | Population Membrane Permeable-Phenotype (%) [8]: 94% | Population Mitochondria Different-Phenotype (%) [8]: 88% | Population Mitotic Cells (%) [8]: 0% | Population Normal (%) [8]: 74% | Population Pyknosed Nuclei (%) [8]: 62% | Population Tubulin-Different-Phenotype (%) [8]: 88% | Total Cell Count [8]: 34 | Population Apoptotic (%) [9]: 57% | Population Fragmented Nuclei (%) [9]: 50% | Population Healthy Nuclei (%) [9]: 39% | Population Hoechst High Intensity Objects (%) [9]: 20% | Population Membrane Permeable-Phenotype (%) [9]: 24% | Population Mitochondria Different-Phenotype (%) [9]: 1% | Population Mitotic Cells (%) [9]: 42% | Population Normal (%) [9]: 79% | Population Pyknosed Nuclei (%) [9]: 9% | Population Tubulin-Different-Phenotype (%) [9]: 36% | Total Cell Count [9]: 184 | Population Apoptotic (%) [10]: 50% | Population Fragmented Nuclei (%) [10]: 40% | Population Healthy Nuclei (%) [10]: 58% | Population Hoechst High Intensity Objects (%) [10]: 21% | Population Membrane Permeable-Phenotype (%) [10]: 23% | Population Mitochondria Different-Phenotype (%) [10]: 0% | Population Mitotic Cells (%) [10]: 50% | Population Normal (%) [10]: 78% | Population Pyknosed Nuclei (%) [10]: 1% | Population Tubulin-Different-Phenotype (%) [10]: 63% | Total Cell Count [10]: 220 | Population Apoptotic (%) [11]: 58% | Population Fragmented Nuclei (%) [11]: 34% | Population Healthy Nuclei (%) [11]: 25% | Population Hoechst High Intensity Objects (%) [11]: 34% | Population Membrane Permeable-Phenotype (%) [11]: 39% | Population Mitochondria Different-Phenotype (%) [11]: 26% | Population Mitotic Cells (%) [11]: 41% | Population Normal (%) [11]: 65% | Population Pyknosed Nuclei (%) [11]: 40% | Population Tubulin-Different-Phenotype (%) [11]: 91% | Total Cell Count [11]: 137 | Population Apoptotic (%) [12]: 80% | Population Fragmented Nuclei (%) [12]: 37% | Population Healthy Nuclei (%) [12]: 16% | Population Hoechst High Intensity Objects (%) [12]: 33% | Population Membrane Permeable-Phenotype (%) [12]: 77% | Population Mitochondria Different-Phenotype (%) [12]: 0% | Population Mitotic Cells (%) [12]: 20% | Population Normal (%) [12]: 66% | Population Pyknosed Nuclei (%) [12]: 46% | Population Tubulin-Different-Phenotype (%) [12]: 100% | Total Cell Count [12]: 81

CCn1cc(-c2ccnc3[nH]c(-c4cccc(CN(C)C)c4)cc23)c(-c2ccc(NC(=O)N(C)C)cc2)n1 [GSK-1070916]
Population Apoptotic (%) [1]: 80% | Population Fragmented Nuclei (%) [1]: 33% | Population Healthy Nuclei (%) [1]: 51% | Population Hoechst High Intensity Objects (%) [1]: 13% | Population Membrane Permeable-Phenotype (%) [1]: 4% | Population Mitochondria Different-Phenotype (%) [1]: 0% | Population Mitotic Cells (%) [1]: 19% | Population Normal (%) [1]: 86% | Population Pyknosed Nuclei (%) [1]: 14% | Population Tubulin-Different-Phenotype (%) [1]: 5% | Total Cell Count [1]: 205 | Population Apoptotic (%) [2]: 25% | Population Fragmented Nuclei (%) [2]: 56% | Population Healthy Nuclei (%) [2]: 34% | Population Hoechst High Intensity Objects (%) [2]: 46% | Population Membrane Permeable-Phenotype (%) [2]: 26% | Population Mitochondria Different-Phenotype (%) [2]: 6% | Population Mitotic Cells (%) [2]: 75% | Population Normal (%) [2]: 53% | Population Pyknosed Nuclei (%) [2]: 9% | Population Tubulin-Different-Phenotype (%) [2]: 13% | Total Cell Count [2]: 83 | Population Apoptotic (%) [3]: 60% | Population Fragmented Nuclei (%) [3]: 23% | Population Healthy Nuclei (%) [3]: 56% | Population Hoechst High Intensity Objects (%) [3]: 44% | Population Membrane Permeable-Phenotype (%) [3]: 5% | Population Mitochondria Different-Phenotype (%) [3]: 2% | Population Mitotic Cells (%) [3]: 39% | Population Normal (%) [3]: 55% | Population Pyknosed Nuclei (%) [3]: 19% | Population Tubulin-Different-Phenotype (%) [3]: 27% | Total Cell Count [3]: 473 | Population Apoptotic (%) [4]: 33% | Population Fragmented Nuclei (%) [4]: 54% | Population Healthy Nuclei (%) [4]: 35% | Population Hoechst High Intensity Objects (%) [4]: 49% | Population Membrane Permeable-Phenotype (%) [4]: 4% | Population Mitochondria Different-Phenotype (%) [4]: 13% | Population Mitotic Cells (%) [4]: 66% | Population Normal (%) [4]: 50% | Population Pyknosed Nuclei (%) [4]: 9% | Population Tubulin-Different-Phenotype (%) [4]: 52% | Total Cell Count [4]: 127 | Population Apoptotic (%) [5]: 70% | Population Fragmented Nuclei (%) [5]: 32% | Population Healthy Nuclei (%) [5]: 56% | Population Hoechst High Intensity Objects (%) [5]: 19% | Population Membrane Permeable-Phenotype (%) [5]: 3% | Population Mitochondria Different-Phenotype (%) [5]: 1% | Population Mitotic Cells (%) [5]: 30% | Population Normal (%) [5]: 80% | Population Tubulin-Different-Phenotype (%) [5]: 5% | Total Cell Count [5]: 222 | Population Apoptotic (%) [6]: 66% | Population Fragmented Nuclei (%) [6]: 62% | Population Healthy Nuclei (%) [6]: 26% | Population Hoechst High Intensity Objects (%) [6]: 23% | Population Membrane Permeable-Phenotype (%) [6]: 21% | Population Mitochondria Different-Phenotype (%) [6]: 14% | Population Mitotic Cells (%) [6]: 33% | Population Normal (%) [6]: 76% | Population Pyknosed Nuclei (%) [6]: 11% | Population Tubulin-Different-Phenotype (%) [6]: 21% | Total Cell Count [6]: 69 | Population Apoptotic (%) [7]: 49% | Population Fragmented Nuclei (%) [7]: 24% | Population Healthy Nuclei (%) [7]: 51% | Population Hoechst High Intensity Objects (%) [7]: 50% | Population Membrane Permeable-Phenotype (%) [7]: 0% | Population Mitochondria Different-Phenotype (%) [7]: 10% | Population Mitotic Cells (%) [7]: 50% | Population Normal (%) [7]: 50% | Population Pyknosed Nuclei (%) [7]: 24% | Population Tubulin-Different-Phenotype (%) [7]: 31% | Total Cell Count [7]: 430 | Population Apoptotic (%) [8]: 20% | Population Fragmented Nuclei (%) [8]: 45% | Population Healthy Nuclei (%) [8]: 40% | Population Hoechst High Intensity Objects (%) [8]: 44% | Population Membrane Permeable-Phenotype (%) [8]: 3% | Population Mitochondria Different-Phenotype (%) [8]: 20% | Population Mitotic Cells (%) [8]: 80% | Population Normal (%) [8]: 55% | Population Pyknosed Nuclei (%) [8]: 14% | Population Tubulin-Different-Phenotype (%) [8]: 51% | Total Cell Count [8]: 129
